Measured values from ChEMBL document CHEMBL5705904 (N Engl J Med, 2016).

Key:
[1] = Tmax in human at 100 mg, po administered for 8 days by LC-MS/MS analysis; format: ADME, organism-based; conditions: in vivo, time 8 day
Summary of the method: (§1)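 Patient plasma sampled on cycle 1 day 8 at predose and 0.25, 0.5, 0.75, 1, 2, 4 and 6 h post-dose, in lithium heparin. […] Tmax read directly from each individual's data; summarized descriptively.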

[2] = Half life in human at 175 mg, po administered for 8 days by LC-MS/MS analysis; format: ADME, organism-based; conditions: in vivo, time 8 day
Summary of the method: (§2)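 Steady-state plasma sampling on cycle 1 day 8 in patients, predose and 0.25, 0.5, 0.75, 1, 2, 4 and 6 h post-dose, into lithium heparin. Plasma was stored at -80°C. Drug was quantified by validated LC-MS/MS against a stable labeled internal standard, using only values at or above LLOQ and nominal sampling times.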

[3] = Tmax in human at 175 mg, po administered for 8 days by LC-MS/MS analysis; format: ADME, organism-based; conditions: in vivo, time 8 day; summary of the method: as §1
[4] = Tmax in human at 400 mg, po administered for 8 days by LC-MS/MS analysis; format: ADME, organism-based; conditions: in vivo, time 8 day; summary of the method: as §1
[5] = Drug exposure in human administered for 6 hrs by LC-MS/MS analysis; format: ADME; conditions: po, dose 100-400 mg
[6] = AUC(0 to 6 hrs) in human at 100 mg, po administered for 8 days by LC-MS/MS analysis; format: ADME, organism-based; conditions: in vivo, time 8 day; summary of the method: as §2
[7] = AUC(0 to 24 hrs) in human at 100 mg, po administered for 8 days by LC-MS/MS analysis; format: ADME, organism-based; conditions: in vivo, time 8 day; summary of the method: as §2
[8] = Half life in human at 250 mg, po administered for 8 days by LC-MS/MS analysis; format: ADME, organism-based; conditions: in vivo, time 8 day; summary of the method: as §2
[9] = AUC(0 to 6 hrs) in human at 400 mg, po administered for 8 days by LC-MS/MS analysis; format: ADME, organism-based; conditions: in vivo, time 8 day; summary of the method: as §2
[10] = biological target: Tyrosine-protein kinase Lck (Homo sapiens, UniProt P06239); test: Inhibition of recombinant LCK (unknown origin) preincubated for 1 hr […] by Z-Lyte assay
Tyrosine-protein kinase Lck, sequence (P06239 whole entry): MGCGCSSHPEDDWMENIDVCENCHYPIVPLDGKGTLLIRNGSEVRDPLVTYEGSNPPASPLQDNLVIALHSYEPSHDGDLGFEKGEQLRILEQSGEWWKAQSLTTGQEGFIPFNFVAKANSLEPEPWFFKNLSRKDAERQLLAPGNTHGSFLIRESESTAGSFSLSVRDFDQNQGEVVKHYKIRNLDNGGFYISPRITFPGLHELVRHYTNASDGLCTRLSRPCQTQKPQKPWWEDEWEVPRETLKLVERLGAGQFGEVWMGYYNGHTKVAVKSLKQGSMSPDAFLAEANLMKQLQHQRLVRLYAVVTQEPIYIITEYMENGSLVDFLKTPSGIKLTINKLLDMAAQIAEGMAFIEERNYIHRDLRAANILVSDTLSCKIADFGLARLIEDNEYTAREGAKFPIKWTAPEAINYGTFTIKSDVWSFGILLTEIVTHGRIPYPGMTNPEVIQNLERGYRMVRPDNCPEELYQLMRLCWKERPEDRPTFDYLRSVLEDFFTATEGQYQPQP
Summary of the method: (§3)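 Recombinant kinase activity was measured by Z'-LYTE with ATP at each enzyme's Km. Inhibitor came from a 10 mM DMSO stock and was tested at 10 concentrations. Compound was preincubated with kinase for 1 h before ATP addition started the reaction, for about 2 h total compound-kinase exposure. IC50 is from 2–3 independent experiments.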

[11] = AUC(0 to 6 hrs) in human at 175 mg, po administered for 8 days by LC-MS/MS analysis; format: ADME, organism-based; conditions: in vivo, time 8 day; summary of the method: as §2
[12] = AUC(0 to 12 hrs) in human at 100 mg, po BID administered for 8 days by LC-MS/MS analysis; format: ADME, organism-based; conditions: in vivo, time 8 day; summary of the method: as §2
[13] = biological target: Tyrosine-protein kinase Yes (Homo sapiens, UniProt P07947); test: Inhibition of recombinant YES1 (unknown origin) […] by Z-Lyte assay
Tyrosine-protein kinase Yes, sequence (P07947 whole entry): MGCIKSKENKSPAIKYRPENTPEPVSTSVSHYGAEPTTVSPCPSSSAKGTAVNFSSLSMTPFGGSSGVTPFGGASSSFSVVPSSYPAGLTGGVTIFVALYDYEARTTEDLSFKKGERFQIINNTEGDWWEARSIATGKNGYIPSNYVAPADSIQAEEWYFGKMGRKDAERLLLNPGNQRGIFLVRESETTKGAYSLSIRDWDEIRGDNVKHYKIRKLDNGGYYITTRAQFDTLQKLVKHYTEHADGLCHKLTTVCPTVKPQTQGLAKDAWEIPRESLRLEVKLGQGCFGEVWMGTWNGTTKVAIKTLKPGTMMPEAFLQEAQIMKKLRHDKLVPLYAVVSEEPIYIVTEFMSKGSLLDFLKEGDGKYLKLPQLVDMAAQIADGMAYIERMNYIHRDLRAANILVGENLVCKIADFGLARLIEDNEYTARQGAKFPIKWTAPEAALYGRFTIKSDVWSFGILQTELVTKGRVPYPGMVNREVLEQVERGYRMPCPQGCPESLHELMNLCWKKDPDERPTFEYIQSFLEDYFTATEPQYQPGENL
Summary of the method: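 Recombinant YES1 run in a Z'-LYTE assay. Compound preincubated with kinase for 1 h before ATP was added to start the reaction. IC50 derived from independent experiments run head-to-head with the comparator.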

[14] = Cmax in human at 100 mg, po BID administered for 8 days by LC-MS/MS analysis; format: ADME, organism-based; conditions: in vivo, time 8 day; summary of the method: as §2
[15] = Terminal elimination half life in human at 250 mg, po administered for 8 days by LC-MS/MS analysis; format: ADME, organism-based; conditions: in vivo, time 8 day, read-out: LambdaZ (converted)
[16] = AUC(0 to 24 hrs) in human at 400 mg, po administered for 8 days by LC-MS/MS analysis; format: ADME, organism-based; conditions: in vivo, time 8 day; summary of the method: as §2
[17] = Apparent oral clearance in human at 100 mg, po administered for 8 days by LC-MS/MS analysis; format: ADME, organism-based; conditions: in vivo, time 8 day; summary of the method: as §2
[18] = biological target: Tyrosine-protein kinase HCK (Homo sapiens, UniProt P08631); test: Inhibition of recombinant HCK (unknown origin) preincubated for 1 hr in presence of ATP by Z-Lyte assay; summary of the method: as §3
Tyrosine-protein kinase HCK, sequence (P08631 whole entry): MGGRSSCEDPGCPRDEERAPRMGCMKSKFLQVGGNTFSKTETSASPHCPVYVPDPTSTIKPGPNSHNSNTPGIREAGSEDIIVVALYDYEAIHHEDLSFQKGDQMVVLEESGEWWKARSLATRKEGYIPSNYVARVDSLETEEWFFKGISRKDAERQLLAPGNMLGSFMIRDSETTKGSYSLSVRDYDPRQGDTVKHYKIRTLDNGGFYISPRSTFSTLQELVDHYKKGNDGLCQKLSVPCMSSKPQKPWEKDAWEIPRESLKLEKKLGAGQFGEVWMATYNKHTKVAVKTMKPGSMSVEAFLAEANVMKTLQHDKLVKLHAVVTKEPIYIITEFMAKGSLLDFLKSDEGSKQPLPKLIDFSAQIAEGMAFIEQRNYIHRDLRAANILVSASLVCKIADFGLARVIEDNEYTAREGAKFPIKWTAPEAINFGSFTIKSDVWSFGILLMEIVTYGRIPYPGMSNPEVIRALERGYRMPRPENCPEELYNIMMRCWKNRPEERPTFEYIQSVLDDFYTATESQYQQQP

[19] = biological target: Tyrosine-protein kinase Fgr (Homo sapiens, UniProt P09769); test: Inhibition of recombinant FGR (unknown origin) preincubated for 1 hr in presence of ATP by Z-Lyte assay; summary of the method: as §3
Tyrosine-protein kinase Fgr, sequence (P09769 whole entry): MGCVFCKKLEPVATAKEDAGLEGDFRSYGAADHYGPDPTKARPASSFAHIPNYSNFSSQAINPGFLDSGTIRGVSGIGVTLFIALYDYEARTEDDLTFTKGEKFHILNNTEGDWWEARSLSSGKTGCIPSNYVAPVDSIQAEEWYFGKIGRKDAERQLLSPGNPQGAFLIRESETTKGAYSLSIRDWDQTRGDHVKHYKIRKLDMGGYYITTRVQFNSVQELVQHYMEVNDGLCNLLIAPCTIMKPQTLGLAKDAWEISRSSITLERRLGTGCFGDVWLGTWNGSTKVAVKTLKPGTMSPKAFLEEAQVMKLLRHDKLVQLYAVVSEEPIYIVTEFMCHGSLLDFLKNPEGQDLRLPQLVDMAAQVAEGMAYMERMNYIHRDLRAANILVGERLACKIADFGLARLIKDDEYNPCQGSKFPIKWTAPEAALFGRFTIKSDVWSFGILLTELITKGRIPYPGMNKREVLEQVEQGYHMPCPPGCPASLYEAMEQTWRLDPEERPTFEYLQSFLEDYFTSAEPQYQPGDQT

[20] = Apparent volume of distribution during terminal phase in human at 400 mg, po administered for 8 days by LC-MS/MS analysis; format: ADME, organism-based; conditions: in vivo, time 8 day, read-out: Vz/F; summary of the method: as §2
[21] = AUC(0 to infinity) in human at 250 mg, po administered for 8 days by LC-MS/MS analysis; format: ADME, organism-based; conditions: in vivo, time 8 day; summary of the method: as §2
[22] = Apparent oral clearance in human at 175 mg, po administered for 8 days by LC-MS/MS analysis; format: ADME, organism-based; conditions: in vivo, time 8 day; summary of the method: as §2
[23] = Tmax in human at 250 mg, po administered for 8 days by LC-MS/MS analysis; format: ADME, organism-based; conditions: in vivo, time 8 day; summary of the method: as §1
[24] = Apparent volume of distribution during terminal phase in human at 250 mg, po administered for 8 days by LC-MS/MS analysis; format: ADME, organism-based; conditions: in vivo, time 8 day, read-out: Vz/F; summary of the method: as §2
[25] = Terminal elimination half life in human at 175 mg, po administered for 8 days by LC-MS/MS analysis; format: ADME, organism-based; conditions: in vivo, time 8 day, read-out: LambdaZ (converted)
[26] = AUC(0 to infinity) in human at 100 mg, po BID administered for 8 days by LC-MS/MS analysis; format: ADME, organism-based; conditions: in vivo, time 8 day; summary of the method: as §2
[27] = AUC(0 to 12 hrs) in human at 100 mg, po administered for 8 days by LC-MS/MS analysis; format: ADME, organism-based; conditions: in vivo, time 8 day; summary of the method: as §2
[28] = Apparent volume of distribution during terminal phase in human at 100 mg, po administered for 8 days by LC-MS/MS analysis; format: ADME, organism-based; conditions: in vivo, time 8 day, read-out: Vz/F; summary of the method: as §2
[29] = Apparent oral clearance in human at 400 mg, po administered for 8 days by LC-MS/MS analysis; format: ADME, organism-based; conditions: in vivo, time 8 day; summary of the method: as §2
[30] = biological target: Proto-oncogene tyrosine-protein kinase Src (Homo sapiens, UniProt P12931); test: Inhibition of recombinant SRC (unknown origin) preincubated for 1 hr in presence of ATP by Z-Lyte assay
Proto-oncogene tyrosine-protein kinase Src, sequence (P12931 2-536 limits assumed): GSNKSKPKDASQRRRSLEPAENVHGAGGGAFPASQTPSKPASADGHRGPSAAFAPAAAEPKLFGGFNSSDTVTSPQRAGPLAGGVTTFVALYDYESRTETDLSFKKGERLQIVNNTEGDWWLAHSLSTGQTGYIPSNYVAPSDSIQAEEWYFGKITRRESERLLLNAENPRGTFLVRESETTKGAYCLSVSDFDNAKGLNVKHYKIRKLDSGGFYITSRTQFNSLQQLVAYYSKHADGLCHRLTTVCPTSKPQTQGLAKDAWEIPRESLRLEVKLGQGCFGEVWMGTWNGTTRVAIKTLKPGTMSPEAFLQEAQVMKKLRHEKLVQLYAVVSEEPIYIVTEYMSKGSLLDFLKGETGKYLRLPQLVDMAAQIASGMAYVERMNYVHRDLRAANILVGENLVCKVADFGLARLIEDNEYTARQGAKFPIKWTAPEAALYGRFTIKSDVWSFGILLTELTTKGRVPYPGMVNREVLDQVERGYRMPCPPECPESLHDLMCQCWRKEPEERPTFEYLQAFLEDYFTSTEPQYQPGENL

[31] = AUC(0 to 6 hrs) in human at 100 mg, po BID administered for 8 days by LC-MS/MS analysis; format: ADME, organism-based; conditions: in vivo, time 8 day; summary of the method: as §2

Tmax [1]: 48.6 min
half-life [2]: 61.2 min
Tmax [3]: 38.4 min
Tmax [4]: 55.2 min
Drug uptake [5]: Dose-Dependent Effect
AUC at 192 h [6]: 584 ng·h/mL
AUC at 192 h [7]: 603 ng·h/mL
half-life [8]: 56.5 min
AUC at 192 h [9]: 1730 ng·h/mL
IC50 [10]: > 1 µM
AUC at 192 h [11]: 1140 ng·h/mL
AUC at 192 h [12]: 926 ng·h/mL
IC50 [13]: > 1 µM
Cmax [14]: 827 ng/mL
k el at 192 h [15]: 0.000206 s⁻¹
AUC at 192 h [16]: 1870 ng·h/mL
CL/F [17]: 3000 mL/min
IC50 [18]: > 1 µM
IC50 [19]: > 1 µM
Vd/F [20]: 677 L
AUC(0-inf) [21]: 2310 ng·h/mL
CL/F [22]: 3550 mL/min
Tmax [23]: 66 min
Vd/F [24]: 179 L
k el at 192 h [25]: 0.000194 s⁻¹
AUC(0-inf) [26]: 927 ng·h/mL
AUC at 192 h [27]: 602 ng·h/mL
Vd/F [28]: 308 L
CL/F [29]: 5200 mL/min
IC50 [30]: > 1 µM
AUC at 192 h [31]: 826 ng·h/mL
SMILES: CC#CC(=O)N1CCC[C@H]1c1nc(-c2ccc(C(=O)Nc3ccccn3)cc2)c2c(N)nccn12 [ACALABRUTINIB]
